According to paper PMC4682886 (ChemMedChem, 2015):

Experiments:
[1] = system: C. albicans susceptible strain HLY4123; assay: Dose-response curves of test compounds against C. albicans with fluconazole; assay type: cell-based; details: for EC50: strain HLY4123, in the presence of fluconazole (0.25 μg/mL), mean ± SD of three independent experiments; for activity under the conditions of the assay: strain HLY4123, in combination with fluconazole
[2] = system: partially resistant clinical isolate of C. albicans CaCi-8; details: cited from earlier work; for active concentration: against CaCi-8 with fluconazole, none active below this, ref [48]–[50]
NIH 3T3 cells = assay: Cytotoxicity against NIH 3T3 cells; assay type: cell-based; details: concentrations up to 1.5 mM
Summary of the method: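 Test compound applied to NIH 3T3 cells at concentrations up to 1.5 mM. Values are arithmetic means ± SD of three independent experiments.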

Compound	EC50 [1] [nM]	other results
Cc1c(Cl)ccc2c1N(Cc1ccccc1)C(=O)[C@@]21[C@H]2C(=O)N(c3ccccc3)C(=O)[C@H]2[C@H]2CN(C(=O)OC(C)(C)C)CCN21 (racemic) [Compound 17, (±)-tert-butyl (3R,3a′R,3b′S,9a′S)-1-benzyl-6-chloro-7-methyl-1′,2,3′-trioxo-2′-phenyl-2′,3′,3a′,3b′,4′,6′,7′,9a′-octahydrospiro [indoline-3,9′-pyrrolo[3′,4′:3,4]pyrrolo[1,2-a]pyrazine]-5′(1′H)-carboxy late]	> 100000	
O=C1[C@H]2[C@@H](Cc3ccccc3)N[C@]3(C(=O)N(Cc4ccccc4)c4ccccc43)[C@H]2C(=O)N1c1ccccc1 (racemic) [Compound 12, (±)-(3R,3′R,3a′R,6a′S)-1,3′-Dibenzyl-5′-phenyl-2′,3′,3a′,6a′-tetrahydro-4′H-spiro[indoline-3,1′-pyrrolo[3,4-c]pyrrole]-2,4′,6′(5′H)-trione]	> 100000	
Cc1c(Cl)ccc2c1NC(=O)[C@@]21[C@H]2C(=O)N(c3ccccc3)C(=O)[C@H]2[C@H]2CN(C(=O)CCc3ccccc3)CCN21 (racemic) [Compound 29, (±)-(3R,3a′R,3b′S,9a′S)-6-chloro-7-methyl-2′-phenyl-5′-(3-phenylpropanoyl)-3a′,4′,5′,6′,7′,9a′-hexahydrospiro[indoline-3,9′-pyrrolo[3′,4′:3,4]pyrrolo[1,2-a]pyrazine]-1′,2,3′(2′H,3b′H)-trione]	18.1 ± 4	
COC(=O)Cn1nc(-c2cccc(OC)c2)c2ccccc21 [ML212]		active concentration [2]: ≥ 0.7 µM
Cc1c(Cl)ccc2c1NC(=O)[C@]21[C@H]2C(=O)N(c3ccccc3)C(=O)[C@H]2[C@@H]2C[C@@H](OC(=O)c3ccccc3)CN21 [Compound 25a, (+)-(3S,3a′S,7′R,8a′S,8b′R)-6-chloro-7-methyl-1′,2,3′-tri oxo-2′-phenyl-2′,3′,3a′,6′,7′,8′,8a′,8b′-octahydro-1′H-spiro[indoline-3,4′-pyrrolo[3,4-a]pyrrolizin]-7′-yl benzoate]		activity under the conditions of the assay [1]: almost no activity
Cc1c(Cl)ccc2c1NC(=O)[C@@]21[C@H]2C(=O)N(c3ccccc3)C(=O)[C@H]2[C@H]2CN(C(=O)OC(C)(C)C)CCN21 (racemic) [Compound 14, (±)-tert-Butyl (3R,3a′R,3b′S,9a′S)-6-chloro-7-methyl-1′,2,3′-trioxo-2′-phenyl-2′,3′,3a′,3b′,4′,6′,7′,9a′-octahydrospiro[indoline-3,9′-pyrrolo[3′, 4′:3,4]pyrrolo[1,2-a]pyrazine]-5′(1′H)-carboxylate]	5.6 ± 3	
CC(C)(C)OC(=O)NCCCC[C@H]1N[C@]2(C(=O)Nc3ccccc32)[C@H]2C(=O)N(Cc3ccccc3)C(=O)[C@@H]12 (racemic) [Compound 10, (±)-tert-Butyl (4-((3R,3′R,3a′R,6a′S)-5′-benzyl-2,4′,6′-trioxo-3′,3a′,4′,5′, 6′,6a′-hexahydro-2′H-spiro[indoline-3,1′-pyrrolo[3,4-c]pyrrol]-3′-yl)butyl)carbamate]	> 100000	
Cc1cccc2c1NC(=O)[C@@]21[C@H]2C(=O)N(c3ccccc3)C(=O)[C@H]2[C@H]2CN(C(=O)OC(C)(C)C)CCN21 (racemic) [Compound 22, (±)-tert-Butyl (3R,3a′R,3b′S,9a′S)-7-methyl-1′,2,3′-trioxo-2′-phenyl-2′, 3′,3a′,3b′,4′,6′,7′,9a′-octahydrospiro[indoline-3,9′-pyrrolo[3′,4′:3,4]pyrrolo[1,2-a]pyrazine]-5′(1′H)-carboxylate]	213 ± 80	
O=C(Cn1c2ccccc2c2nc3n(c(=O)c21)CCS3)N1CCCC1 [ML229]		active concentration [2]: ≥ 0.7 µM
Cc1ccc2c(c1C)NC(=O)[C@@]21[C@H]2C(=O)N(c3ccccc3)C(=O)[C@H]2[C@H]2CN(C(=O)OC(C)(C)C)CCN21 (racemic) [Compound 23, (±)-tert-Butyl (3R,3a′R,3b′S,9a′S)-6,7-dimethyl-1′,2,3′-trioxo-2′-phenyl-2′,3′,3a′,3b′,4′,6′,7′,9a′-octahydrospiro[indoline-3,9′-pyrrolo[3′,4′:3,4]pyrrolo[1,2-a]pyrazine]-5′(1′H)-carboxylate]	5.7 ± 6	
COC(=O)CCCCCCCCC(=O)N1CCN2[C@H](C1)[C@@H]1C(=O)N(c3ccccc3)C(=O)[C@@H]1[C@@]21C(=O)Nc2c1ccc(Cl)c2C (racemic) [Compound 27, (±)-methyl 10-((3R,3a′R,3b′S,9a′S)-6-chloro-7-methyl-1′,2,3′-trioxo-2′-phenyl-2′,3′,3a′,3b′,4′,6′,7′,9a′-octahydrospiro [indoline-3,9′-pyrrolo[3′,4′:3,4]pyrrolo[1,2-a]pyrazin]-5′(1′H)-yl)-10-oxodecanoate]	37.9 ± 9	
Cc1c(Cl)ccc2c1NC(=O)[C@@]21[C@H]2C(=O)N(c3ccccc3)C(=O)[C@H]2[C@H]2CNCCN21 (racemic) [Compound 26, (±)-(3R,3a′R,3b′S,9a′S)-6-chloro-7-methyl-2′-phenyl-3a′,4′,5′,6′,7′,9a′-hexahydrospiro[indoline-3,9′-pyrrolo[3′,4′:3,4]pyrolo[1,2-a]pyrazine]-1′,2,3′(2′H,3b′H)-trione]	~10000	
(±)-tert-Butyl (3R,3a′R,3b′S,9a′S)-2′-benzyl-1′,2,3′-trioxo-2′,3′,3a′,3b′, 4′,6′,7′,9a′-octahydrospiro[indoline-3,9′-pyrrolo[3′,4′:3,4]pyrrolo[1,2-a]pyrazine]-5′(1′H)-carboxylate [Compound 19]	> 100000	
O=C1[C@H]2[C@@H](Cc3ccccc3)N[C@]3(C(=O)N(Cc4ccccc4)c4ccccc43)[C@H]2C(=O)N1Cc1ccccc1 (racemic) [Compound 11, (±)-(3R,3′R,3a′R,6a′S)-1,3′,5′-Tribenzyl-2′,3′,3a′,6a′-tetrahydro-4′H-spi ro[indoline-3,1′-pyrrolo[3,4-c]pyrrole]-2,4′,6′(5′H)-trione]	> 10000	
CO[C@H](C(=O)N1CCN2[C@H](C1)[C@@H]1C(=O)N(c3ccccc3)C(=O)[C@@H]1[C@@]21C(=O)Nc2c1ccc(Cl)c2C)c1ccccc1 (racemic) [Compound 28, (±)-(3R,3a′R,3b′S,9a′S)-6-chloro-5′-((S)-2-methoxy-2-phenylacetyl)-7-methyl-2′-phenyl-3a′,4′,5′,6′,7′,9a′-hexahydrospiro [indoline-3,9′-pyrrolo[3′,4′:3,4]pyrrolo[1,2-a]pyrazine]-1′,2,3′(2′H, 3b′H)-trione]	35 ± 7	
Cc1c(Cl)ccc2c1NC(=O)[C@@]21[C@@H]2C(=O)N(c3ccccc3)C(=O)[C@@H]2[C@H]2C[C@@H](OC(=O)c3ccccc3)CN21 [Compound 25b, (−)-(3R,3a′R,7′R, 8a′R,8b′S)-6-chloro-7-methyl-1′,2,3′-trioxo-2′-phenyl-2′,3′,3a′,6′,7′,8′, 8a′,8b′-octahydro-1′H-spiro[indoline-3,4′-pyrrolo[3,4-a]pyrrolizin]-7′-yl benzoate]		activity under the conditions of the assay [1]: almost no activity
Cc1c(Cl)ccc2c1NC(=O)[C@]21N[C@H](Cc2ccccc2)[C@@H]2C(=O)N(c3ccccc3)C(=O)[C@@H]21 (racemic) [Compound 13, (±)-(3R,3′R,3a′R,6a′S)-3′-Benzyl-6-chloro-7-methyl-5′-phenyl-2′,3′,3a′, 6a′-tetrahydro-4′H-spiro[indoline-3,1′-pyrrolo[3,4-c]pyrrole]-2,4′,6′ (5′H)-trione]	1 ± 0.5	
O=C1[C@H]2[C@@H](Cc3c[nH]c4ccccc34)N[C@]3(C(=O)Nc4ccccc43)[C@H]2C(=O)N1Cc1ccccc1 (racemic) [Compound 9, (±)-(3R,3′R,3a′R,6a′S)-3′-((1H-Indol-3-yl)methyl)-5′-benzyl-2′,3′,3a′,6a′-tetrahydro-4′H-spiro[indoline-3,1′-pyrrolo[3,4-c]pyrrole]-2,4′,6′(5′H)-trione]	~10000	
O=C(c1ccc(Cl)cc1)N1CCN(c2ccnc3cc(Cl)ccc23)CC1 [ML189]		active concentration [2]: ≥ 0.7 µM
O=C1[C@H]2[C@@H](Cc3ccccc3)N[C@]3(C(=O)Nc4ccccc43)[C@H]2C(=O)N1Cc1ccccc1 (racemic) [Compound 8, (±)-(3R,3′R,3a′R,6a′S)-3′,5′-Dibenzyl-2′,3′,3a′,6a′-tetrahydro-4′H-spiro [indoline-3,1′-pyrrolo[3,4-c]pyrrole]-2,4′,6′(5′H)-trione]	~10000	
Cc1c(Cl)ccc2c1NC(=O)[C@@]21[C@H]2C(=O)N(c3ccc(F)cc3)C(=O)[C@H]2[C@H]2CN(C(=O)OC(C)(C)C)CCN21 (racemic) [Compound 15, (±)-tert-Butyl (3R,3a′R,3b′S,9a′S)-6-chloro-2′-(4-fluorophenyl)-7-methyl-1′,2,3′-trioxo-2′,3′,3a′,3b′,4′,6′,7′,9a′-octahydrospiro[indoline-3,9′-pyrrolo[3′,4′:3,4]pyrrolo[1,2-a]pyrazine]-5′(1′H)-carboxylate]	37 ± 1	
Cc1c(Cl)ccc2c1NC(=O)[C@@]21[C@H]2C(=O)N(c3cc(C(F)(F)F)cc(C(F)(F)F)c3)C(=O)[C@H]2[C@H]2CN(C(=O)OC(C)(C)C)CCN21 (racemic) [Compound 16, (±)-tert-Butyl (3R,3a′R,3b′S,9a′S)-2′-(3,5-bis(trifluoromethyl)phenyl)-6-chloro-7-methyl-1′,2,3′-trioxo-2′,3′,3a′,3b′,4′,6′,7′,9a′-octahydrospiro [indoline-3,9′-pyrrolo[3′,4′:3,4]pyrrolo[1,2-a]pyrazine]-5′(1′H)-carboxy late]	23.7 ± 10	
Cc1c(Cl)ccc2c1NC(=O)[C@]21N[C@H](Cc2ccccc2)[C@@H]2C(=O)N(c3ccc(F)cc3)C(=O)[C@@H]21 (racemic) [Compound 1, (±)-(3R,3′R,3a′R,6a′S)-3′-benzyl-6-chloro-5′-(4-fluorophenyl)-7-methyl-2′,3′,3a′,6a′-tetrahydro-4′H-spiro[indoline-3,1′-pyrrolo[3,4-c]pyrrole]-2,4′,6′(5′H)-trione]	11 ± 4	cytotoxicity (NIH 3T3 cells): only weak cytotoxicity
Cc1c(Cl)ccc2c1NC(=O)[C@]21N[C@@H](Cc2ccccc2)[C@H]2C(=O)N(c3ccc(F)cc3)C(=O)[C@H]21 [CID 6584729, (1S,3R,3aR,6aS)-1-benzyl-6′-chloro-5-(4-fluorophenyl)-7′-methylspiro[1,2,3a,6a-tetrahydropyrrolo[3,4-c]pyrrole-3,3′-1H-indole]-2′,4,6-trione]		EC50 ([2]; enhancing the effect of fluconazole against CaCi-8, ref [68]): 120 nM
